# Test results: ChEMBL document CHEMBL3228038 (J Med Chem, 1979)
# Activity calls are given as the source filed them. The rule behind the calls is not given here.
# Key:
# Mus musculus [1] = assay: Inhibition of morphine-induced analgesia in Swiss Webster mouse assessed as change in morphine ED50 at 2.4 nmol, icv after 2 hrs by tail flick test; format: functional, organism-based
# Mus musculus [2] = assay: Effect on development of dependence to morphine in Swiss Webster mouse assessed as increase in naloxone ED50 for eliciting withdrawal jumping at 0.24 nmol, icv after 24 hrs relative to control; format: functional, organism-based
# Method in brief: (§1)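 Male Swiss Webster mice, 20-25 g. Given icv injection (4 µL saline vehicle) immediately after sc implantation of a 50 mg morphine or placebo pellet. At 24 and 72 h, naloxone given sc (10 mL/kg saline) and ED50 taken for precipitated withdrawal jumping (Way method). Groups of 4-5 mice per ED50.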
# Mus musculus [3] = assay: Effect on development of dependence to morphine in Swiss Webster mouse assessed as increase in naloxone ED50 for eliciting withdrawal jumping at 0.24 nmol, icv after 72 hrs relative to control; format: functional, organism-based; method in brief: as §1
# Mus musculus [4] = assay: Analgesic activity in Swiss Webster mouse at 4 nmol, icv after 10 to 120 mins by tail flick test; format: functional, organism-based
# Method in brief: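 Male Swiss Webster mice, 20-25 g. Compound given icv in 4 µL saline (working solution from ethanol/0.05 N HCl stock, evaporated under nitrogen). Agonist activity read by modified D'Amour-Smith tail-flick at intervals out to 2 h post-injection. Saline icv controls given in the same volume.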
# Mus musculus [5] = assay: Toxicity in Swiss Webster mouse assessed as lethargic behavior at 4 nmol, icv; format: organism-based; conditions: in vivo, icv_or_intrathecal
# Method in brief: (§2)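 Male Swiss Webster mice, 20-25 g, observed after icv injection in 4 µL saline. Recorded: lethality and preceding tonic convulsions within 1.5 h, lethargy, startle reflex to hand clap, locomotor activity, and tail-flick latency.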
# Mus musculus [6] = assay: Toxicity in icv dosed Swiss Webster mouse assessed as suppression of startle reflex to loud and abrupt auditory stimulus; format: organism-based; conditions: in vivo, icv_or_intrathecal; method in brief: as §2
# Mus musculus [7] = assay: Toxicity in icv dosed Swiss Webster mouse assessed as decrease in locomotor activity; format: organism-based; conditions: in vivo, icv_or_intrathecal; method in brief: as §2
# Mus musculus [8] = assay: Toxicity in icv dosed Swiss Webster mouse assessed as change in tail flick latency; format: organism-based; conditions: in vivo, icv_or_intrathecal; method in brief: as §2
# Mus musculus [9] = assay: Toxicity in Swiss Webster mouse assessed as lethality at 4.8 nmol, icv after 1.5 hrs; format: organism-based; conditions: in vivo, icv_or_intrathecal; method in brief: as §2
# Mus musculus [10] = assay: Toxicity in Swiss Webster mouse assessed as tonic convulsions at 4.8 nmol, icv; format: organism-based; conditions: in vivo, icv_or_intrathecal; method in brief: as §2
# Mus musculus [11] = assay: Toxicity in Swiss Webster mouse assessed as mortality at 2.4 nmol, icv; format: organism-based; conditions: in vivo, icv_or_intrathecal; method in brief: as §2
# Mus musculus [12] = assay: Toxicity in icv dosed Swiss Webster mouse assessed as lethargic behavior; format: organism-based; conditions: in vivo, icv_or_intrathecal; method in brief: as §2
SMILES,inhibition (Mus musculus [1]),Activity (Mus musculus [2]),Activity (Mus musculus [3]),Activity (Mus musculus [4]),Activity (Mus musculus [5]),Activity (Mus musculus [6]),Activity (Mus musculus [7]),Activity (Mus musculus [8]),Activity (Mus musculus [9]),Activity (Mus musculus [10]),Activity (Mus musculus [11]),Activity (Mus musculus [12])
O=C1CC[C@@]2(O)[C@H]3Cc4ccc(O)c5c4[C@@]2(CCN3CC2CC2)[C@H]1O5,inactive,inactive,inactive,,,,,,,,,
O=C(O)CCCc1ccc(N(CCCl)CCCl)cc1 [CHLORAMBUCIL],inactive,,,inactive,Toxic,Non-toxic,Toxic,Non-toxic,,,,
Oc1ccc2c3c1O[C@H]1[C@H](N(CCCl)CCCl)CC[C@@]4(O)[C@@H](C2)N(CC2CC2)CC[C@]314,,,,,,Non-toxic,Toxic,Non-toxic,Toxic,Toxic,Toxic,Toxic
